Results published in ChEMBL document CHEMBL5724801, “EUbOPEN Chemogenomics Library - Multiplex” (2024).
“And” between values parts separate entries of the source, which are not always exact repeats. Equal entries are not always repeated.

system: Fibroblast; assay: Multiplex assay against human fibroblast; format: toxicity, cell-based; conditions: 12 h, 1 µM, compound concentration 1 uM
In short: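 Live cells were stained at seeding with Hoechst33342, BioTracker Green Microtubule Cytoskeleton Dye, MitoTracker Red and Annexin V Alexa Fluor 680, then imaged on a CQ1 microscope at 37°C and 5% CO2 after compound addition. CellPathfinder machine-learning gating split cells into Hoechst high-intensity objects or normal cells. Normal cells were split into healthy, pyknosed or fragmented nuclei, and pyknosed cells into mitotic or apoptotic. Tubulin, mitochondrial-mass and membrane-permeability phenotypes are per cents of healthy-nucleus cells.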

What does the source list for `Nc1nc(CC(=O)Nc2ccc(CCNC[C@H](O)c3ccccc3)cc2)cs1` [MIRABEGRON]?
Population Apoptotic (%): 53% and 31%; Population Fragmented Nuclei (%): 19% and 27%; Population Healthy Nuclei (%): 62% and 52%; Population Hoechst High Intensity Objects (%): 5% and 4%; Population Membrane Permeable-Phenotype (%): 0% and 9%; Population Mitochondria Different-Phenotype (%): 6% and 12%; Population Mitotic Cells (%): 46% and 68%; Population Normal (%): 94% and 95%; Population Pyknosed Nuclei (%): 18% and 19%; Population Tubulin-Different-Phenotype (%): 25% and 46%; Total Cell Count: 164 and 189

How did the “Population Apoptotic (%)” value turn out when `COc1ccc2c(c1OCc1ccccc1)C[C@@H](C(=O)O)N(C(=O)C(c1ccccc1)c1ccccc1)C2` [OLODANRIGAN] was run?
Its value is 46% and 38%.

And the “Population Fragmented Nuclei (%)” value?
The value was 17% and 21%.

What about the “Population Healthy Nuclei (%)” value of the same molecule?
Its value is 63% and 50%.

And the “Population Hoechst High Intensity Objects (%)” value?
The value was 7% and 1%.

And the “Population Membrane Permeable-Phenotype (%)” value?
The value was 1% and 9%.

And the “Population Mitochondria Different-Phenotype (%)” value?
Its value is 2% and 5%.

What about the “Population Mitotic Cells (%)” value of the same molecule?
Its value is 53% and 61%.

What about the “Population Normal (%)” value of the same molecule?
Its value is 92% and 98%.

What about the “Population Pyknosed Nuclei (%)” value of the same molecule?
The value was 19% and 27%.

And the “Population Tubulin-Different-Phenotype (%)” value?
Its value is 29% and 57%.

And the “Total Cell Count” value?
Its value is 157 and 154.

same assay, conditions: 12 h, 10 µM, compound concentration 10 uM

Which “Population Apoptotic (%)” value does the source give for `Nc1nc(CC(=O)Nc2ccc(CCNC[C@H](O)c3ccccc3)cc2)cs1` [MIRABEGRON] here?
The value was 46% and 30%.

What about the “Population Fragmented Nuclei (%)” value of the same molecule?
The value was 15% and 31%.

And the “Population Healthy Nuclei (%)” value?
The value was 75% and 41%.

And the “Population Hoechst High Intensity Objects (%)” value?
The value was 3% and 5%.

And the “Population Membrane Permeable-Phenotype (%)” value?
The value was 0% and 1%.

And the “Population Mitochondria Different-Phenotype (%)” value?
The value was 4% and 3%.

What about the “Population Mitotic Cells (%)” value of the same molecule?
Its value is 53% and 69%.

And the “Population Normal (%)” value?
The value was 96% and 94%.

What about the “Population Pyknosed Nuclei (%)” value of the same molecule?
The value was 9% and 27%.

What about the “Population Tubulin-Different-Phenotype (%)” value of the same molecule?
The value was 19% and 45%.

And the “Total Cell Count” value?
Its value is 171 and 137.

What does the source list for `COc1ccc2c(c1OCc1ccccc1)C[C@@H](C(=O)O)N(C(=O)C(c1ccccc1)c1ccccc1)C2` [OLODANRIGAN]?
Population Apoptotic (%): 31% and 34%; Population Fragmented Nuclei (%): 11% and 18%; Population Healthy Nuclei (%): 65% and 54%; Population Hoechst High Intensity Objects (%): 0% and 5%; Population Membrane Permeable-Phenotype (%): 1% and 6%; Population Mitochondria Different-Phenotype (%): 7%; Population Mitotic Cells (%): 68% and 65%; Population Normal (%): 99% and 94%; Population Pyknosed Nuclei (%): 23% and 26%; Population Tubulin-Different-Phenotype (%): 28% and 46%; Total Cell Count: 140 and 162

same assay, conditions: 24 h, 1 µM, compound concentration 1 uM

Which “Population Apoptotic (%)” value does the source give for `Nc1nc(CC(=O)Nc2ccc(CCNC[C@H](O)c3ccccc3)cc2)cs1` [MIRABEGRON] here?
The value was 59% and 58%.

And the “Population Fragmented Nuclei (%)” value?
Its value is 17% and 27%.

What about the “Population Healthy Nuclei (%)” value of the same molecule?
Its value is 64% and 57%.

What about the “Population Hoechst High Intensity Objects (%)” value of the same molecule?
The value was 5%.

And the “Population Membrane Permeable-Phenotype (%)” value?
The value was 1% and 9%.

And the “Population Mitochondria Different-Phenotype (%)” value?
The value was 4% and 7%.

And the “Population Mitotic Cells (%)” value?
Its value is 40% and 41%.

What about the “Population Normal (%)” value of the same molecule?
Its value is 94%.

And the “Population Pyknosed Nuclei (%)” value?
The value was 18% and 14%.

What about the “Population Tubulin-Different-Phenotype (%)” value of the same molecule?
The value was 28% and 45%.

And the “Total Cell Count” value?
The value was 156 and 179.

With `COc1ccc2c(c1OCc1ccccc1)C[C@@H](C(=O)O)N(C(=O)C(c1ccccc1)c1ccccc1)C2` [OLODANRIGAN] as the molecule, how does the “Population Apoptotic (%)” value read?
Its value is 65% and 38%.

What about the “Population Fragmented Nuclei (%)” value of the same molecule?
The value was 18% and 21%.

And the “Population Healthy Nuclei (%)” value?
Its value is 66% and 53%.

And the “Population Hoechst High Intensity Objects (%)” value?
Its value is 6% and 2%.

And the “Population Membrane Permeable-Phenotype (%)” value?
The value was 0% and 9%.

What about the “Population Mitochondria Different-Phenotype (%)” value of the same molecule?
The value was 1% and 7%.

What about the “Population Mitotic Cells (%)” value of the same molecule?
Its value is 34% and 61%.

And the “Population Normal (%)” value?
Its value is 93% and 97%.

And the “Population Pyknosed Nuclei (%)” value?
Its value is 15% and 25%.

And the “Population Tubulin-Different-Phenotype (%)” value?
Its value is 26% and 46%.

What about the “Total Cell Count” value of the same molecule?
The value was 159 and 146.

same assay, conditions: 24 h, 10 µM, compound concentration 10 uM

For `Nc1nc(CC(=O)Nc2ccc(CCNC[C@H](O)c3ccccc3)cc2)cs1` [MIRABEGRON], which “Population Apoptotic (%)” value is on record?
Its value is 53% and 55%.

And the “Population Fragmented Nuclei (%)” value?
Its value is 15% and 29%.

And the “Population Healthy Nuclei (%)” value?
Its value is 75% and 48%.

And the “Population Hoechst High Intensity Objects (%)” value?
The value was 2% and 4%.

And the “Population Membrane Permeable-Phenotype (%)” value?
Its value is 0% and 4%.

What about the “Population Mitochondria Different-Phenotype (%)” value of the same molecule?
The value was 4% and 6%.

What about the “Population Mitotic Cells (%)” value of the same molecule?
Its value is 46% and 44%.

And the “Population Normal (%)” value?
Its value is 97% and 95%.

What about the “Population Pyknosed Nuclei (%)” value of the same molecule?
Its value is 8% and 21%.

What about the “Population Tubulin-Different-Phenotype (%)” value of the same molecule?
The value was 24% and 44%.

And the “Total Cell Count” value?
Its value is 181 and 131.

What does the source list for `COc1ccc2c(c1OCc1ccccc1)C[C@@H](C(=O)O)N(C(=O)C(c1ccccc1)c1ccccc1)C2` [OLODANRIGAN]?
Population Apoptotic (%): 53% and 58%; Population Fragmented Nuclei (%): 10% and 17%; Population Healthy Nuclei (%): 68% and 62%; Population Hoechst High Intensity Objects (%): 2% and 3%; Population Membrane Permeable-Phenotype (%): 1% and 4%; Population Mitochondria Different-Phenotype (%): 3% and 4%; Population Mitotic Cells (%): 46% and 41%; Population Normal (%): 97% and 96%; Population Pyknosed Nuclei (%): 21% and 19%; Population Tubulin-Different-Phenotype (%): 21% and 50%; Total Cell Count: 136 and 153

same assay, conditions: 48 h, 1 µM, compound concentration 1 uM

`Nc1nc(CC(=O)Nc2ccc(CCNC[C@H](O)c3ccccc3)cc2)cs1` [MIRABEGRON] was tested. Which “Population Apoptotic (%)” value did it give?
Its value is 76% and 50%.

What about the “Population Fragmented Nuclei (%)” value of the same molecule?
The value was 23% and 40%.

And the “Population Healthy Nuclei (%)” value?
Its value is 60% and 52%.

And the “Population Hoechst High Intensity Objects (%)” value?
Its value is 7% and 2%.

What about the “Population Membrane Permeable-Phenotype (%)” value of the same molecule?
Its value is 2% and 4%.

And the “Population Mitochondria Different-Phenotype (%)” value?
The value was 6% and 10%.

And the “Population Mitotic Cells (%)” value?
The value was 23% and 50%.

What about the “Population Normal (%)” value of the same molecule?
The value was 92% and 97%.

And the “Population Pyknosed Nuclei (%)” value?
The value was 15% and 7%.

And the “Population Tubulin-Different-Phenotype (%)” value?
Its value is 28% and 32%.

What about the “Total Cell Count” value of the same molecule?
The value was 176 and 195.

With `COc1ccc2c(c1OCc1ccccc1)C[C@@H](C(=O)O)N(C(=O)C(c1ccccc1)c1ccccc1)C2` [OLODANRIGAN] as the molecule, how does the “Population Apoptotic (%)” value read?
The value was 42% and 41%.

What about the “Population Fragmented Nuclei (%)” value of the same molecule?
Its value is 27% and 31%.

And the “Population Healthy Nuclei (%)” value?
Its value is 58% and 52%.

What about the “Population Hoechst High Intensity Objects (%)” value of the same molecule?
Its value is 3% and 1%.

What about the “Population Membrane Permeable-Phenotype (%)” value of the same molecule?
Its value is 0% and 1%.

What about the “Population Mitochondria Different-Phenotype (%)” value of the same molecule?
The value was 2% and 4%.

What about the “Population Mitotic Cells (%)” value of the same molecule?
Its value is 57% and 58%.

And the “Population Normal (%)” value?
Its value is 96% and 98%.

What about the “Population Pyknosed Nuclei (%)” value of the same molecule?
Its value is 14% and 15%.

And the “Population Tubulin-Different-Phenotype (%)” value?
The value was 20% and 40%.

What about the “Total Cell Count” value of the same molecule?
The value was 154 and 156.

same assay, conditions: 48 h, 10 µM, compound concentration 10 uM

Which results are given for `Nc1nc(CC(=O)Nc2ccc(CCNC[C@H](O)c3ccccc3)cc2)cs1` [MIRABEGRON]?
Population Apoptotic (%): 64% and 75%; Population Fragmented Nuclei (%): 18% and 39%; Population Healthy Nuclei (%): 74% and 48%; Population Hoechst High Intensity Objects (%): 4% and 3%; Population Membrane Permeable-Phenotype (%): 0% and 6%; Population Mitochondria Different-Phenotype (%): 4% and 6%; Population Mitotic Cells (%): 35% and 25%; Population Normal (%): 95% and 96%; Population Pyknosed Nuclei (%): 7% and 12%; Population Tubulin-Different-Phenotype (%): 21% and 51%; Total Cell Count: 194 and 132

For `COc1ccc2c(c1OCc1ccccc1)C[C@@H](C(=O)O)N(C(=O)C(c1ccccc1)c1ccccc1)C2` [OLODANRIGAN], which “Population Apoptotic (%)” value is on record?
The value was 57% and 61%.

What about the “Population Fragmented Nuclei (%)” value of the same molecule?
The value was 15% and 29%.

And the “Population Healthy Nuclei (%)” value?
The value was 69% and 58%.

What about the “Population Hoechst High Intensity Objects (%)” value of the same molecule?
The value was 5% and 7%.

And the “Population Membrane Permeable-Phenotype (%)” value?
Its value is 1% and 3%.

What about the “Population Mitochondria Different-Phenotype (%)” value of the same molecule?
Its value is 5%.

What about the “Population Mitotic Cells (%)” value of the same molecule?
The value was 42% and 38%.

What about the “Population Normal (%)” value of the same molecule?
Its value is 94% and 92%.

What about the “Population Pyknosed Nuclei (%)” value of the same molecule?
Its value is 15% and 12%.

And the “Population Tubulin-Different-Phenotype (%)” value?
Its value is 27% and 45%.

And the “Total Cell Count” value?
Its value is 146 and 163.
